Assay results from different studies.
Lines come from different studies, so protocols differ.
Organism: Salmonella enterica
Read-out: microbial growth

CC1=NN(CNc2ccc(Cl)cc2)C(=O)C1=NNn1c(-c2ccccc2)nc2ccccc2c1=O gave an MIC of 103 µM (broth dilution; PARATYPHI; 24 h).
The MIC of O=C(O)c1cn(C2CC2)c2cc(N3CCNCC3)c(F)cc2c1=O is reported as 62.5 µg/mL (broth dilution; TYPHI; 24 h).
[H]/N=C(/N)N[C@H]1[C@H](O)[C@@H](O)[C@H](O[C@@H]2O[C@@H](C)[C@](O)(C=O)[C@H]2O[C@@H]2O[C@@H](CO)[C@H](O)[C@@H](O)[C@@H]2NC)[C@@H](N/C(N)=N\[H])[C@@H]1O has an MIC of 4100 µg/mL (CHOLERAESUIS; 20 h, pH 7).
With CC1(C)S[C@@H]2[C@H](NC(=O)[C@H](N)c3ccccc3)C(=O)N2[C@H]1C(=O)O the MIC was 32 µg/mL (broth dilution; PARATYPHI; 16 h).
For CCn1cc(C(=O)O)c(=O)c2ccc(C)nc21, the MIC was 15.6 µg/mL (broth dilution; TYPHI; 24 h).
CC1=NN(CNc2ccccc2[N+](=O)[O-])C(=O)C1=NNn1c(-c2ccccc2)nc2ccccc2c1=O gave an MIC of 50.4 µM (broth dilution; PARATYPHI; 24 h).
CO/N=C(\C(=O)N[C@@H]1C(=O)N2C(C(=O)O)=C(CSc3nc(=O)c(=O)[nH]n3C)CS[C@H]12)c1csc(N)n1 has an MIC of 0.125 µg/mL (CHOLERAESUIS; 20 h, pH 5.5).
With C[C@H]1[C@H](NC(=O)/C(=N\OC(C)(C)C(=O)O)c2csc(N)n2)C(=O)N1S(=O)(=O)O the MIC was ≤ 0.03 µg/mL (agar dilution; TYPHI).
For O=C1NN=C(N=Cc2ccccc2)C1=NNn1c(-c2ccccc2)nc2ccccc2c1=O, the MIC was 114 µM (broth dilution; PARATYPHI; 24 h).
For CO/N=C(\C(=O)N[C@@H]1C(=O)N2C(C(=O)O)=C(CSC(=O)c3ccco3)CS[C@H]12)c1csc(N)n1, the MIC was 1 µg/mL (ENTERITIDIS; 20 h, pH 5.5).
With CO[C@H]1O[C@H](COC(c2ccccc2)(c2ccccc2)c2ccccc2)[C@@H](OC(=O)c2ccc(C(C)(C)C)cc2)[C@H](OC(=O)c2ccc(C(C)(C)C)cc2)[C@H]1OC(=O)c1ccc(C(C)(C)C)cc1 the MIC was 2 µg/mL (broth dilution; TYPHI).
CCCCCCCCCCCC(=O)OC[C@H]1O[C@@H](n2cc(C)c(=O)[nH]c2=O)C[C@@H]1O has an MIC of 1 µg/mL (broth dilution; TYPHI).
With O=C1NN=C(N=Cc2ccc(O)cc2O)C1=NNn1c(-c2ccccc2)nc2ccccc2c1=O the MIC was 53.5 µM (broth dilution; PARATYPHI; 24 h).
C[C@H]1COc2c(N3CCN(C)CC3)c(F)cc3c(=O)c(C(=O)O)cn1c23 has an MIC of ≤ 0.03 µg/mL (agar dilution; TYPHI).
CCN1CCN(c2cc3c(cc2F)c(=O)c(C(=O)O)cn3C2CC2)CC1 has an MIC of 0.0625 µg/mL (CHOLERAESUIS; 20 h, pH 7.2).
CCCCCCCCCCCC(=O)OC[C@H]1O[C@@H](n2cc(C)c(=O)[nH]c2=O)C[C@@H]1OC(=O)c1ccc(C(C)(C)C)cc1 gave an MIC of 0.5 µg/mL (broth dilution; TYPHI).
For O=C(N[C@H](CO)[C@H](O)c1ccc([N+](=O)[O-])cc1)C(Cl)Cl, the MIC was 2 µg/mL (CHOLERAESUIS; 20 h, pH 5.5).
CC1=NN(CNc2ccc(C(=O)O)cc2)C(=O)C1=NNn1c(-c2ccccc2)nc2ccccc2c1=O gave an MIC of 50.5 µM (broth dilution; PARATYPHI; 24 h).
For CS(=O)(=O)c1ccc([C@@H](O)[C@@H](CF)NC(=O)C(Cl)Cl)cc1, the MIC was 4 µg/mL (CHOLERAESUIS; 20 h, pH 7).
For CC(=O)NCN1N=C(C)C(=NNn2c(-c3ccccc3)nc3ccccc3c2=O)C1=O, the MIC was 59.9 µM (broth dilution; PARATYPHI; 24 h).
